m-calpain inh: inhibitors of pig calpain II | purified calpain II, fluorogenic peptide substrate, 30 min | inhibition, % at 16 µM | hit rate 0.37% among 220,000;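 active means inhibition above about 50%, limit read from the data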
Furin inhibitor: human furin inhibition. P09958. purified furin, fluorogenic substrate cleavage. inhibition, % at 20 µM or 30 µM. hit rate 0.061% among 220,000; in the data active means inhibition above about 25%
NCF1 inh: inhibitors of human p47phox binding | P14598 | p47phox/p22phox peptide binding, fluorescence polarization, 2 h | inhibition, % at 24.7 µM | hit rate 0.53% among 220,000;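 active means inhibition above about 30%, limit read from the data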;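 further: 0% = p47phox with labelled peptide and 100% = labelled peptide alone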
RBBP9 inhibitor: inhibitors of human serine hydrolase RBBP9; AID 1515; recombinant RBBP9, FP-Rh probe fluorescence polarization; hit rate 0.2% among 220,000; inhibition, % at 7.94 µM; O75884;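 active means inhibition above the campaign mean of all tested compounds plus 3 SD, cut at about 14% in these data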;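 further: plate controls were DMSO wells with RBBP9 for no effect and wells lacking RBBP9 protein for full effect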
Target sequence (O75884 whole entry, looked up): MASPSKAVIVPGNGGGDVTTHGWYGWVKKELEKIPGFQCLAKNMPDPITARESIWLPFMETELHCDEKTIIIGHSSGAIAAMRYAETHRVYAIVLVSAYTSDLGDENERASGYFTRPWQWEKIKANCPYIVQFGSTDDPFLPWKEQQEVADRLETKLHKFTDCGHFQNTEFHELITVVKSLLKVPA
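Measured by: FP readout at 525/598 nm; material: recombinant human RBBP9; also added: Serine-hydrolase probe FP-Rh, 375 nM pre-mixing; medium: Tris buffer pH 8.0, NaCl, Pluronic; replication: one well per compound; doses: one concentration, 7.94 µM nominal, 0.794% DMSO; timing: preincubation 30 min plus labeling 45 min at 25 °C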
* marks the source's active call; other numbers are inactive results; i = inactive; · = no result shown. Only some compounds are listed: those with a hit (about 1.1% of all), similar ones and a draw of the others.

SMILES | m-calpain inh | Furin inhibitor | NCF1 inh | RBBP9 inhibitor
Cc1cc(=O)oc2cc(OCC(=O)Nc3cccc(S(=O)(=O)N(C)C)c3)ccc12 | 5 | -1 | 31* | -9
CCOC(=O)CCc1c(C)c2ccc(OCc3cc([N+](=O)[O-])ccc3OC)c(C)c2oc1=O | -21 | -16 | 30* | -2
Cn1c(Cc2ccccc2)nnc1SCC(=O)N1CCOCC1 | 3 | -10 | 83* | -9
CCCCc1c(C)nc2c(OC)cccc2c1SCCC(=O)O | -98 | -22 | 34* | -8
O=c1[nH]c2ccccc2c(O)c1-[n+]1ccccc1 | -12 | -16 | -3 | -6
Cn1cc([N+](=O)[O-])c(C(=O)Nc2cc(Oc3cccnc3)cc([N+](=O)[O-])c2)n1 | 59* | -18 | -15 | -6
COc1ccccc1N=Nc1nc(-c2ccccc2)c(-c2ccccc2)[nH]1 | -44 | -15 | 119* | -14
CN(C)CCCNc1cc(C(C)(C)C)nc2c(-c3ccc(Cl)cc3)cnn12 | -24 | -26 | 65* | -6
Cc1cc(C)c2nc3nc(C)c(C)cc3c(N)c2c1 | i | -17 | 35* | -6
CCC(C)NC(=O)CN(c1ccc(Cl)c(Cl)c1)S(C)(=O)=O (stereo not drawn) | -8 | -9 | 2 | 4
O=C(CCCCCNc1nc(=S)[nH]c2ccccc12)NCCC1=CCCCC1 | 4 | -30 | -16 | -6
O=C(COc1ccc(Cl)cc1Cl)N1CCCC1 | -28 | -20 | -13 | -2
CCOc1ccc(NC(=S)N(CCCN2CCOCC2)Cc2cn(C)c3ccccc23)cc1 | -11 | -21 | -10 | -3
O=c1c(C(c2ccccc2)c2c(O)sc3ccccc3c2=O)c(O)sc2ccccc12 | 51* | -14 | -86 | -14
CCC1=NN2C(=N)/C(=C\c3cccn3-c3cccc(Cl)c3)C(=O)N=C2S1 | -29 | -10 | -23 | 1
COc1cccc(-n2nnc3c(=O)n(Cc4ccccc4Cl)cnc32)c1 | 4 | 28* | 0 | -2
COC(=O)N/N=C/c1cc(N=Nc2ccccc2)ccc1O | 5 | -14 | 5 | -4
CNC(=S)N1CCn2cccc2C1c1cc(OC)c(OC)c(OC)c1 (stereo not drawn) | -16 | -23 | 8 | 4
CCc1cccc(NS(=O)(=O)c2ccc3c(c2)oc(=O)n3C)c1 | -31 | -12 | 40* | 5
CN(CCc1ccccn1)C(=S)NC(=O)c1ccco1 | 52* | -25 | 1 | -8
CCN(CC)C(=S)SCC(=O)c1ccc(Br)cc1 | 13 | -19 | -8 | -7
O=C(Nc1nc(-c2ccccc2)cs1)c1ccccc1NS(=O)(=O)c1ccc(F)cc1 | -57 | -8 | -54 | -4
Cc1ccc(C(=O)OCCc2c(C)[nH]n(-c3ccccc3)c2=O)cc1 | 4 | -19 | 102* | -5
O=C(OCC(=O)N1CCCCCC1)c1ccc(S(=O)(=O)N2CCOCC2)cc1 | -26 | -35 | -4 | -2
CCN(Cc1ccccc1)c1ccc(/C=N/N=C(N)N)cc1 | -206 | -25 | 47* | 5
SMILES | m-calpain inh | Furin inhibitor | NCF1 inh | RBBP9 inhibitor
Cc1cc(Br)ccc1SCC(=O)OCC(=O)c1c(N)n(C)c(=O)n(C)c1=O | 77* | -5 | -9 | -8
O=C(N/N=C/c1ccc(Cl)c([N+](=O)[O-])c1)C1CC1 | 54* | -20 | 1 | -10
Cc1cc(Cl)ccc1OCCCC(=O)N1CCOCC1 | 5 | 29* | -1 | 0
CCOc1cc(/C=N/NC(=O)c2ccncc2)cc(Cl)c1OS(C)(=O)=O | 16 | -11 | 9 | 1
Cc1ccc(N2C(=O)c3n[nH]c(C)c3C2c2ccccn2)cc1 (stereo not drawn) | 17 | -17 | 73* | 1
CC(C)(C)OC(=O)N1CCC(C(=O)N[C@@H](Cc2ccccc2)C(=O)O)(c2ccccc2)CC1 | 22 | -6 | 9 | -4
Cc1cnc(NC(=O)c2cc3ccccc3o2)s1 | -23 | -8 | 5 | 0
CC(C)[C@H](NC(=O)C1(c2ccccc2)CCN(C(=O)OC(C)(C)C)CC1)C(=O)O | -11 | -15 | 58* | 3
Cn1c(=S)ccc2ccccc21 | -5 | -5 | -3 | 0
Cc1ccc2c(CC(=O)Nc3cccc(S(=O)(=O)N4CCOCC4)c3)coc2c1 | 51* | -11 | -7 | -10
Cc1ccc(C(=O)COC(=O)c2ccc3c(c2)C(=O)N(c2cccc4ncccc24)C3=O)cc1 | 35 | 0 | 84* | -2
COc1c(C(CC(C)C)OC(C)=O)ccc2c1C(=O)OCc1cc(C)cc(O)c1O2 (stereo not drawn) | 12 | -30 | -3 | ·
O=C(N[C@@H](Cc1ccccc1)C(=O)OCc1ccccc1)c1nc[nH]c1C(=O)N1CCN(c2ccccc2)CC1 | 51* | -3 | -10 | ·
Cc1cc(=O)oc2cc(OCC(=O)c3ccc4c(c3)NC(=O)CO4)ccc12 | -68 | -16 | 37* | -3
CC(=O)Nc1ccc(OS(=O)(=O)c2cc(Cl)ccc2C)cc1 | 11 | -19 | -3 | -11
N#C/C(=C\c1ccc(N2CCCCC2)o1)C(=O)Nc1cccc(Br)c1 | -3 | -19 | 37* | -10
